Values after ≈ are worked out from the molar mass of the structure shown.
Legend:
Assay type in all cases: functional
[1] = system: Stenotrophomonas maltophilia; assay: Antimicrobial activity against Stenotrophomonas maltophilia clinical isolate after 18 to 22 hrs by broth microdilution method
Haemophilus influenzae = assay: Antimicrobial activity against beta-lactamase-producing Haemophilus influenzae clinical isolate after 18 to 22 hrs by broth microdilution method
[2] = system: Staphylococcus epidermidis; assay: Antimicrobial activity against methicillin-susceptible Staphylococcus epidermidis clinical isolate after 18 to 22 hrs by broth microdilution method
Enterococcus faecium [3] = assay: Antimicrobial activity against vancomycin-resistant Enterococcus faecium clinical isolate after 18 to 22 hrs by broth microdilution method in presence of beta-lactamase inhibitor Tazobactam
Outline: (§1)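 CLSI broth microdilution in Mueller-Hinton II broth. Antibiotic in serial dilution with the β-lactamase inhibitor held at a constant 4 μg/ml. Inoculum 10^5 CFU/ml. Incubated 18 to 22 h at 35°C in ambient air.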

Enterococcus faecium [4] = assay: Antimicrobial activity against vancomycin-resistant Enterococcus faecium clinical isolate after 18 to 22 hrs by broth microdilution method in presence of beta-lactamase inhibitor BLI-489; outline: as §1
Enterococcus avium = assay: Antimicrobial activity against Enterococcus avium clinical isolate after 18 to 22 hrs by broth microdilution method in presence of beta-lactamase inhibitor Tazobactam
Outline: (§2)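 Piperacillin-tazobactam was tested on recent clinical isolates by CLSI broth microdilution in Mueller-Hinton II broth, with tazobactam at constant 4 μg/ml. Wells held 10^5 CFU/ml and were incubated 18 to 22 h at 35°C in ambient air. MIC was the lowest concentration with no growth visible to the unaided eye.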

Streptococcus pneumoniae = assay: Antimicrobial activity against penicillin-susceptible Streptococcus pneumoniae clinical isolate after 18 to 22 hrs by broth microdilution method
Bacteroides fragilis [5] = assay: Antimicrobial activity against Bacteroides fragilis clinical isolate after 18 to 22 hrs by broth microdilution method
Bacteroides fragilis [6] = assay: Antimicrobial activity against Bacteroides fragilis clinical isolate after 18 to 22 hrs by broth microdilution method in presence of beta-lactamase inhibitor BLI-489
[7] = system: Bacteroides thetaiotaomicron; assay: Antimicrobial activity against Bacteroides thetaiotaomicron clinical isolate after 18 to 22 hrs by broth microdilution method
Bacteroides uniformis = assay: Antimicrobial activity against Bacteroides uniformis clinical isolate after 18 to 22 hrs by broth microdilution method in presence of beta-lactamase inhibitor Tazobactam
Enterococcus durans = assay: Antimicrobial activity against Enterococcus durans clinical isolate after 18 to 22 hrs by broth microdilution method
Enterococcus hirae = assay: Antimicrobial activity against Enterococcus hirae clinical isolate after 18 to 22 hrs by broth microdilution method in presence of beta-lactamase inhibitor Tazobactam
Outline: (§3)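 Piperacillin-tazobactam was tested by CLSI broth microdilution in Mueller-Hinton II broth against clinical isolates. Inoculum was 10^5 CFU/ml, with 18 to 22 h incubation at 35°C in ambient air. MIC was read as the lowest concentration completely inhibiting visible growth.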

Enterobacter cloacae = assay: Antimicrobial activity against Enterobacter cloacae clinical isolate after 18 to 22 hrs by broth microdilution method
Escherichia coli [8] = assay: Antimicrobial activity against AmpC beta-lactamase-producing Escherichia coli clinical isolate after 18 to 22 hrs by broth microdilution method
Klebsiella aerogenes = assay: Antimicrobial activity against AmpC beta-lactamase-producing Enterobacter aerogenes clinical isolate after 18 to 22 hrs by broth microdilution method
Klebsiella pneumoniae [9] = assay: Antimicrobial activity against Klebsiella pneumoniae clinical isolate after 18 to 22 hrs by broth microdilution method
Escherichia coli [10] = assay: Antimicrobial activity against Escherichia coli clinical isolate after 18 to 22 hrs by broth microdilution method in presence of beta-lactamase inhibitor Tazobactam
Escherichia coli [11] = assay: Antimicrobial activity against AmpC beta-lactamase-producing Escherichia coli clinical isolate after 18 to 22 hrs by broth microdilution method in presence of beta-lactamase inhibitor Tazobactam; outline: as §2
Klebsiella pneumoniae [12] = assay: Antimicrobial activity against class A extended spectrum beta-lactamase- producing Klebsiella pneumoniae clinical isolate after 18 to 22 hrs by broth microdilution method
Klebsiella pneumoniae [13] = assay: Antimicrobial activity against class A extended spectrum beta-lactamase- and class D OXA- producing Klebsiella pneumoniae clinical isolate after 18 to 22 hrs by broth microdilution method in presence of beta-lactamase inhibitor Tazobactam; outline: as §3
Klebsiella oxytoca [14] = assay: Antimicrobial activity against Klebsiella oxytoca clinical isolate after 18 to 22 hrs by broth microdilution method
Klebsiella oxytoca [15] = assay: Antimicrobial activity against Klebsiella oxytoca clinical isolate after 18 to 22 hrs by broth microdilution method in presence of beta-lactamase inhibitor Tazobactam; outline: as §3
Serratia marcescens = assay: Antimicrobial activity against Serratia marcescens clinical isolate after 18 to 22 hrs by broth microdilution method in presence of beta-lactamase inhibitor Tazobactam; outline: as §3
Providencia stuartii [16] = assay: Antimicrobial activity against Providencia stuartii clinical isolate after 18 to 22 hrs by broth microdilution method
Providencia stuartii [17] = assay: Antimicrobial activity against Providencia stuartii clinical isolate after 18 to 22 hrs by broth microdilution method in presence of beta-lactamase inhibitor Tazobactam; outline: as §3
[18] = system: Acinetobacter calcoaceticus; assay: Antimicrobial activity against Acinetobacter calcoaceticus clinical isolate after 18 to 22 hrs by broth microdilution method
[19] = system: Acinetobacter calcoaceticus; assay: Antimicrobial activity against Acinetobacter calcoaceticus clinical isolate after 18 to 22 hrs by broth microdilution method in presence of beta-lactamase inhibitor BLI-489
Outline: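 CLSI broth microdilution in Mueller-Hinton II broth. Piperacillin serial dilutions were combined with BLI-489 held constant at 4 μg/ml. Inoculum was 10^5 CFU/ml. Plates were incubated 18 to 22 h at 35°C in ambient air. MIC was the lowest concentration completely inhibiting growth seen by the unaided eye. Piperacillin-tazobactam interpretive criteria were applied.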

[20] = system: Acinetobacter haemolyticus; assay: Antimicrobial activity against Acinetobacter haemolyticus clinical isolate after 18 to 22 hrs by broth microdilution method
[21] = system: Acinetobacter haemolyticus; assay: Antimicrobial activity against Acinetobacter haemolyticus clinical isolate after 18 to 22 hrs by broth microdilution method in presence of beta-lactamase inhibitor Tazobactam; outline: as §2
Acinetobacter johnsonii = assay: Antimicrobial activity against Acinetobacter johnsonii clinical isolate after 18 to 22 hrs by broth microdilution method

`CCN1CCN(C(=O)N[C@@H](C(=O)N[C@@H]2C(=O)N3[C@@H]2SC(C)(C)[C@@H]3C(=O)O)c2ccccc2)C(=O)C1=O` [PIPERACILLIN] gave an MIC [1] greater than 128 µg/mL, an MIC50 [1] greater than 128 µg/mL and an MIC90 [1] greater than 128 µg/mL. The MIC50 (Haemophilus influenzae) was 8 µg/mL (≈ 15.5 µM), the MIC90 (Haemophilus influenzae) was 32 µg/mL (≈ 61.8 µM) and the MIC50 [2] was 2 µg/mL (≈ 3.86 µM). For the same compound, the MIC90 [2] was 8 µg/mL (≈ 15.5 µM), the MIC (Enterococcus faecium [3]) was greater than 128 µg/mL and the MIC50 (Enterococcus faecium [3]) was greater than 128 µg/mL. It also gave an MIC50 (Enterococcus faecium [4]) greater than 128 µg/mL, an MIC50 (Enterococcus avium) of 16 µg/mL and an MIC90 (Enterococcus avium) of 64 µg/mL. The MIC50 (Streptococcus pneumoniae) was 0.015 µg/mL (≈ 0.029 µM), the MIC90 (Streptococcus pneumoniae) was 0.03 µg/mL (≈ 0.058 µM) and the MIC50 (Bacteroides fragilis [5]) was 8 µg/mL (≈ 15.5 µM). For the same compound, the MIC90 (Bacteroides fragilis [5]) was greater than 128 µg/mL, the MIC50 (Bacteroides fragilis [6]) was 0.25 µg/mL and the MIC90 (Bacteroides fragilis [6]) was 0.5 µg/mL. It also gave an MIC50 [7] of 32 µg/mL (≈ 61.8 µM), an MIC90 [7] greater than 128 µg/mL and an MIC50 (Bacteroides uniformis) of 0.5 µg/mL. For the same compound, the MIC90 (Bacteroides uniformis) was 4 µg/mL, the MIC50 (Enterococcus durans) was 4 µg/mL (≈ 7.73 µM) and the MIC90 (Enterococcus durans) was 16 µg/mL (≈ 30.9 µM). It also gave an MIC50 (Enterococcus hirae) of 4 µg/mL, an MIC90 (Enterococcus hirae) of 16 µg/mL and an MIC50 (Enterobacter cloacae) of 4 µg/mL (≈ 7.73 µM). It also gave an MIC90 (Enterobacter cloacae) greater than 128 µg/mL, an MIC50 (Escherichia coli [8]) greater than 128 µg/mL and an MIC90 (Escherichia coli [8]) greater than 128 µg/mL. It also gave an MIC50 (Klebsiella aerogenes) greater than 128 µg/mL, an MIC90 (Klebsiella aerogenes) greater than 128 µg/mL and an MIC50 (Klebsiella pneumoniae [9]) of 8 µg/mL (≈ 15.5 µM). It also gave an MIC90 (Klebsiella pneumoniae [9]) of 128 µg/mL (≈ 247 µM), an MIC50 (Escherichia coli [10]) of 2 µg/mL and an MIC90 (Escherichia coli [10]) of 2 µg/mL. The MIC50 (Escherichia coli [11]) was 4 µg/mL, the MIC90 (Escherichia coli [11]) was 8 µg/mL and the MIC (Klebsiella pneumoniae [12]) was greater than 128 µg/mL. It also gave an MIC50 (Klebsiella pneumoniae [12]) greater than 128 µg/mL, an MIC90 (Klebsiella pneumoniae [12]) greater than 128 µg/mL and an MIC50 (Klebsiella pneumoniae [13]) of 16 µg/mL. It also gave an MIC90 (Klebsiella pneumoniae [13]) greater than 128 µg/mL, an MIC50 (Klebsiella oxytoca [14]) of 8 µg/mL (≈ 15.5 µM) and an MIC90 (Klebsiella oxytoca [14]) of 64 µg/mL (≈ 124 µM). It also gave an MIC50 (Klebsiella oxytoca [15]) of 2 µg/mL, an MIC90 (Klebsiella oxytoca [15]) of 8 µg/mL and an MIC50 (Serratia marcescens) of 2 µg/mL. The MIC90 (Serratia marcescens) was 64 µg/mL, the MIC50 (Providencia stuartii [16]) was 2 µg/mL (≈ 3.86 µM) and the MIC50 (Providencia stuartii [17]) was 2 µg/mL. For the same compound, the MIC90 (Providencia stuartii [17]) was 16 µg/mL, the MIC50 [18] was greater than 128 µg/mL and the MIC90 [18] was greater than 128 µg/mL. The MIC50 [19] was greater than 128 µg/mL, the MIC90 [19] was greater than 128 µg/mL and the MIC50 [20] was 4 µg/mL (≈ 7.73 µM). The MIC90 [20] was 128 µg/mL (≈ 247 µM), the MIC50 [21] was no more than 0.12 µg/mL and the MIC90 [21] was 32 µg/mL. It also gave an MIC50 (Acinetobacter johnsonii) of 4 µg/mL (≈ 7.73 µM) and an MIC90 (Acinetobacter johnsonii) of 128 µg/mL (≈ 247 µM).

`C[C@H]1COc2c(N3CCN(C)CC3)c(F)cc3c(=O)c(C(=O)O)cn1c23.C[C@H]1COc2c(N3CCN(C)CC3)c(F)cc3c(=O)c(C(=O)O)cn1c23.O` [LEVOFLOXACIN] showed an MIC50 [1] of 1 µg/mL, an MIC90 [1] of 4 µg/mL and an MIC (Haemophilus influenzae) of no more than 0.015 µg/mL. The MIC50 (Haemophilus influenzae) was no more than 0.015 µg/mL, the MIC90 (Haemophilus influenzae) was no more than 0.015 µg/mL and the MIC50 [2] was 0.12 µg/mL. For the same compound, the MIC90 [2] was 0.25 µg/mL, the MIC50 (Streptococcus pneumoniae) was 1 µg/mL and the MIC90 (Streptococcus pneumoniae) was 1 µg/mL. For the same compound, the MIC50 (Enterococcus durans) was 1 µg/mL, the MIC90 (Enterococcus durans) was 8 µg/mL and the MIC50 (Enterobacter cloacae) was 0.06 µg/mL. For the same compound, the MIC90 (Enterobacter cloacae) was greater than 16 µg/mL, the MIC50 (Escherichia coli [8]) was 16 µg/mL and the MIC90 (Escherichia coli [8]) was greater than 16 µg/mL. The MIC50 (Klebsiella aerogenes) was 0.12 µg/mL, the MIC90 (Klebsiella aerogenes) was 8 µg/mL and the MIC50 (Klebsiella pneumoniae [9]) was 0.06 µg/mL. For the same compound, the MIC90 (Klebsiella pneumoniae [9]) was 0.5 µg/mL, the MIC50 (Klebsiella pneumoniae [12]) was 0.5 µg/mL and the MIC90 (Klebsiella pneumoniae [12]) was 8 µg/mL. The MIC50 (Klebsiella oxytoca [14]) was 0.03 µg/mL, the MIC90 (Klebsiella oxytoca [14]) was 0.25 µg/mL and the MIC50 (Providencia stuartii [16]) was 1 µg/mL. For the same compound, the MIC90 (Providencia stuartii [16]) was 16 µg/mL, the MIC50 [18] was 8 µg/mL and the MIC90 [18] was 16 µg/mL. The MIC50 [20] was 0.12 µg/mL, the MIC90 [20] was 2 µg/mL and the MIC50 (Acinetobacter johnsonii) was 0.12 µg/mL. For the same compound, the MIC90 (Acinetobacter johnsonii) was 2 µg/mL.
